This is an account of results in publication PMC6722387 (Cellular and Molecular Gastroenterology and Hepatology, 2019).

Series [1] has as its system human iPS-IECMs. Description: Determination of Fg value. In kind it is in vitro ADME. The settings on record: 3 μM MDZ apical, 60-minute incubation. An outline of the steps:
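Monolayers on inserts were preincubated 10 min at 37°C in HBSS with 10 mM HEPES, pH 7.4. Apical: 3 μM midazolam in HBSS; basolateral: HBSS with 0.1% DMSO. After 60 min at 37°C, both chambers and the twice-washed cells were collected into acetonitrile/ethanol (7:3) with candesartan internal standard. Midazolam and 1′-OH midazolam were quantified by UPLC-MS/MS. Fg was derived from summed metabolite across all compartments plus basolateral and cellular midazolam.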

The test system of another series is human intestinal tissue. The settings on record: human intestinal tissue / human in vivo; cited from earlier work.
For series [2], the system named is human iPS-IECMs. Nature of the series: LY permeability test across human iPS-IECMs. In kind it is in vitro ADME. As to conditions: Ad-LacZ- and Ad-TF-transduced cells; apical to basolateral; 60 μM LY, 70 min, 37°C.

`Cc1ncc2n1-c1ccc(Cl)cc1C(c1ccccc1F)=NC2` [MDZ, midazolam]: the figures for the “Fg (fraction passing the gut wall)” value in the series with human iPS-IECMs [1] and in the series with human intestinal tissue were 0.73 and 0.57, respectively.
Consider LY CH Dipotassium Salt, for which the “Lucifer yellow (LY) Papp” value in the series with human iPS-IECMs [2] is recorded as “approximately 0.44 ×10^–6 cm/s”.
